Measured values reported in ChEMBL document CHEMBL3616436, “Synthesis, cytotoxicity and antimicrobial activity of thiourea derivatives incorporating 3-(trifluoromethyl)phenyl moiety” (Eur J Med Chem, 2015).
Values after ≈ are worked out from the molar mass of the structure shown. Active and inactive are the calls of the source. No cut-off for these calls is given here.

What was measured:
[1] = Cytotoxicity against human MT4 cells; format: cell-based
[2] = test system: Vesicular stomatitis virus; test: Antiviral activity against Vesicular stomatitis virus ATCC VR 1540 infected in African green monkey Vero 76 cells assessed as reduction of virus-plaque formation after 2 days by crystal violet staining; format: functional, organism-based; settings: ATCC VR 1540, Vero, 48 h
[3] = test system: Human immunodeficiency virus 1; test: Antiviral activity against HIV1 3B infected in human MT4 cells assessed as protection against virus-induced cytopathogenicity by MTT assay; format: functional, organism-based; settings: Human immunodeficiency virus 1, 3B
[4] = Cytotoxicity against bovine MDBK cells assessed as cell viability after 48 to 96 hrs by MTT assay; format: cell-based, Bos taurus; settings: cattle
[5] = Antiviral activity against Bovine viral diarrhea virus 1-NADL ATCC VR-534 infected in MDBK cells assessed as protection against virus-induced cytopathogenicity after 3 to 4 days by MTT assay; format: functional, cell-based; settings: Bovine viral diarrhea virus isolates and strains, ATCC VR-534, MDBK
Method in brief: (§1)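 Cells seeded in 96-well plates (BHK 5x10^4, MDBK 3x10^4 cells/well), grown overnight to confluence, infected at m.o.i. 0.01 (BHK for Reo-1, MDBK for BVDV); serial compound dilutions in maintenance medium with 0.5% inactivated FBS added after 1 h; viability by MTT after 3–4 days at 37°C; EC50 for 50% protection by linear regression.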

[6] = Cytotoxicity against BHK cells assessed as cell viability after 48 to 96 hrs by MTT assay; format: cell-based, Mesocricetus auratus; settings: hamster
Yellow fever virus = test: Antiviral activity against Yellow fever virus 17D infected in BHK cells assessed as protection against virus-induced cytopathogenicity after 3 to 4 days by MTT assay; format: functional, cell-based
[7] = test system: Mammalian orthoreovirus 1; test: Antiviral activity against Reovirus type-1 ATCC VR-214 infected in BHK cells assessed as protection against virus-induced cytopathogenicity after 3 to 4 days by MTT assay; format: functional, cell-based; settings: Mammalian orthoreovirus 1, ATCC VR-214, BHK; method in brief: as §1
[8] = Cytotoxicity against African green monkey Vero 76 cells assessed as cell viability after 48 to 96 hrs by crystal violet staining; format: cell-based; settings: chlorocebus sabaeus
Coxsackievirus B5 = test: Antiviral activity against Human coxsackievirus B5 ATCC VR-29 infected in African green monkey Vero 76 cells assessed as reduction of virus-plaque formation after 3 days by crystal violet staining; format: functional, organism-based; settings: Enterovirus B, ATCC VR-29, Vero, 72 h
Method in brief: (§2)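 Plaque reduction: Vero-76 at 2x10^5 cells/well grown to confluent monolayers, infected 2 h at 50–100 PFU/well; after removing unadsorbed virus, overlay of D-MEM, 1% inactivated FBS, 0.75% methylcellulose with or without serial compound dilutions; 3 days at 37°C, fixed and stained with crystal violet in 50% ethanol, plaques counted; EC50 by linear regression.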

Poliovirus 1 = test: Antiviral activity against Poliovirus type 1 ATCC VR-1562 infected in African green monkey Vero 76 cells assessed as reduction of virus-plaque formation after 2 days by crystal violet staining; format: functional, organism-based; settings: Enterovirus C, ATCC VR-1562, Vero, 48 h
Vaccinia virus = test: Antiviral activity against Human Vaccinia virus ATCC VR-1549 infected in African green monkey Vero 76 cells assessed as reduction of virus-plaque formation after 3 days by crystal violet staining; format: functional, organism-based; settings: Orthopoxvirus vaccinia, ATCC VR-1549, Vero, 72 h
Human alphaherpesvirus 1 = test: Antiviral activity against Human herpesvirus 1 KOS ATCC VR-1493 infected in African green monkey Vero 76 cells assessed as reduction of virus-plaque formation after 3 days by crystal violet staining; format: functional, organism-based; settings: Human alphaherpesvirus 1, KOS ATCC VR1493, Vero, 72 h; method in brief: as §2
Staphylococcus aureus [9] = test: Antimicrobial activity against Staphylococcus aureus NCTC 4163 at 400 ug after 18 hrs by disc-diffusion method; format: functional; settings: NCTC 4163, 18 h, read-out: IZ
Method in brief: (§3)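 Disc diffusion on Mueller-Hinton II agar per CLSI; 9 mm paper discs loaded with 400 µg compound from DMSO solution, dried, placed on agar; growth inhibition zone diameter read after 18 h at 35°C.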

Staphylococcus aureus [10] = test: Antimicrobial activity against Staphylococcus aureus ATCC 25923 at 400 ug after 18 hrs by disc-diffusion method; format: functional; settings: ATCC 25923, 18 h, read-out: IZ; method in brief: as §3
Staphylococcus aureus [11] = test: Antimicrobial activity against Staphylococcus aureus ATCC 6538 at 400 ug after 18 hrs by disc-diffusion method; format: functional; settings: ATCC 6538, 18 h, read-out: IZ; method in brief: as §3
Staphylococcus aureus [12] = test: Antimicrobial activity against Staphylococcus aureus ATCC 29213 at 400 ug after 18 hrs by disc-diffusion method; format: functional; settings: ATCC 29213, 18 h, read-out: IZ; method in brief: as §3
[13] = test system: Staphylococcus epidermidis; test: Antimicrobial activity against Staphylococcus epidermidis ATCC 12228 at 400 ug after 18 hrs by disc-diffusion method; format: functional; settings: ATCC 12228, 18 h, read-out: IZ; method in brief: as §3
[14] = test system: Staphylococcus epidermidis; test: Antimicrobial activity against Staphylococcus epidermidis ATCC 35984 at 400 ug after 18 hrs by disc-diffusion method; format: functional; settings: ATCC 35984, 18 h, read-out: IZ; method in brief: as §3
Bacillus subtilis = test: Antimicrobial activity against Bacillus subtilis ATCC 6633 at 400 ug after 18 hrs by disc-diffusion method; format: functional; settings: ATCC 6633, 18 h, read-out: IZ; method in brief: as §3
Bacillus cereus = test: Antimicrobial activity against Bacillus cereus ATCC 11778 at 400 ug after 18 hrs by disc-diffusion method; format: functional; settings: ATCC 11778, 18 h, read-out: IZ; method in brief: as §3
Enterococcus hirae = test: Antimicrobial activity against Enterococcus hirae ATCC 10541 at 400 ug after 18 hrs by disc-diffusion method; format: functional; settings: ATCC 10541, 18 h, read-out: IZ; method in brief: as §3
Enterococcus faecalis = test: Antimicrobial activity against Enterococcus faecalis ATCC 29212 at 400 ug after 18 hrs by disc-diffusion method; format: functional; settings: ATCC 29212, 18 h, read-out: IZ; method in brief: as §3
Micrococcus luteus [15] = test: Antimicrobial activity against Micrococcus luteus ATCC 10240 at 400 ug after 18 hrs by disc-diffusion method; format: functional; settings: ATCC 10240, 18 h, read-out: IZ; method in brief: as §3
Micrococcus luteus [16] = test: Antimicrobial activity against Micrococcus luteus ATCC 9341 at 400 ug after 18 hrs by disc-diffusion method; format: functional; settings: ATCC 9341, 18 h, read-out: IZ; method in brief: as §3
Proteus vulgaris = test: Antimicrobial activity against Proteus vulgaris NCTC 4635 at 400 ug after 18 hrs by disc-diffusion method; format: functional; method in brief: as §3
Staphylococcus aureus [17] = test: Antimicrobial activity against Staphylococcus aureus NCTC 4163 after 18 hrs by twofold serial microdilution method; format: functional; settings: NCTC 4163, 18 h
Staphylococcus aureus [18] = test: Antimicrobial activity against Staphylococcus aureus ATCC 25923 after 18 hrs by twofold serial microdilution method; format: functional; settings: ATCC 25923, 18 h
Staphylococcus aureus [19] = test: Antimicrobial activity against Staphylococcus aureus ATCC 6538 after 18 hrs by twofold serial microdilution method; format: functional; settings: ATCC 6538, 18 h
Staphylococcus aureus [20] = test: Antimicrobial activity against Staphylococcus aureus ATCC 29213 after 18 hrs by twofold serial microdilution method; format: functional; settings: ATCC 29213, 18 h
[21] = test system: Staphylococcus epidermidis; test: Antimicrobial activity against Staphylococcus epidermidis ATCC 12228 after 18 hrs by twofold serial microdilution method; format: functional; settings: ATCC 12228, 18 h
[22] = test system: Staphylococcus epidermidis; test: Antimicrobial activity against Staphylococcus epidermidis ATCC 35984 after 18 hrs by twofold serial microdilution method; format: functional; settings: ATCC 35984, 18 h
[23] = test system: Mycobacterium tuberculosis; test: Antimycobacterial activity against Mycobacterium tuberculosis H37Rv ATCC 25618; format: functional
Method in brief: (§4)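 Classical test-tube successive-dilution method in Youmans' modification of Proskauer and Beck liquid medium with 10% bovine serum. Inoculum came from 14-day cultures. DMSO stock was 10 mg/mL, diluted geometrically in medium. Tubes were incubated at 37 °C. Concentrations tested were 3.1, 6.2, 12.5, 25, 50 and 100 µg/ml. MIC is the minimum concentration inhibiting growth relative to compound-free tubes.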

[24] = test system: Mycobacterium tuberculosis; test: Antimycobacterial activity against drug-sensitive Mycobacterium tuberculosis Spec. 192; format: functional; method in brief: as §4

SMILES	CC50 [1] [µM]	EC50 [2] [µM]	EC50 [3] [µM]	CC50 [4] [µM]	EC50 [5] [µM]	CC50 [6] [µM]	EC50 (Yellow fever virus) [µM]	EC50 [7] [µM]	CC50 [8] [µM]	EC50 (Coxsackievirus B5) [µM]	EC50 (Poliovirus 1) [µM]	EC50 (Vaccinia virus) [µM]	EC50 (Human alphaherpesvirus 1) [µM]	zone of inhibition at 400 µg/disc (Staphylococcus aureus [9]) [mm]	zone of inhibition at 400 µg/disc (Staphylococcus aureus [10]) [mm]	zone of inhibition at 400 µg/disc (Staphylococcus aureus [11]) [mm]	zone of inhibition at 400 µg/disc (Staphylococcus aureus [12]) [mm]	zone of inhibition at 400 µg/disc [13] [mm]	zone of inhibition at 400 µg/disc [14] [mm]	zone of inhibition at 400 µg/disc (Bacillus subtilis) [mm]	other results
COc1cccc(NC(=S)Nc2cccc(C(F)(F)F)c2)c1	26	> 20	> 26	52	> 52	12	> 12	> 12	20	> 20	> 20	> 20	> 20	20	20	23	22	22	21	20	zone of inhibition at 400 µg/disc (Bacillus cereus): 19 mm; zone of inhibition at 400 µg/disc (Enterococcus hirae): 12 mm; zone of inhibition at 400 µg/disc (Enterococcus faecalis): 13 mm; zone of inhibition at 400 µg/disc (Micrococcus luteus [15]): 19 mm; zone of inhibition at 400 µg/disc (Micrococcus luteus [16]): 24 mm; inhibition zone (IZ) (Proteus vulgaris): inactive; MIC (Staphylococcus aureus [17]): 32 µg/mL (≈ 98.1 µM); MIC (Staphylococcus aureus [18]): 32 µg/mL (≈ 98.1 µM); MIC (Staphylococcus aureus [19]): 32 µg/mL (≈ 98.1 µM); MIC (Staphylococcus aureus [20]): 32 µg/mL (≈ 98.1 µM); MIC [21]: 32 µg/mL (≈ 98.1 µM); MIC [22]: 32 µg/mL (≈ 98.1 µM); MIC [23]: > 100 µg/mL; MIC [24]: > 100 µg/mL
FC(F)(F)c1cccc(NC(=S)NCc2ccco2)c1	43	> 50	> 43	> 100	> 100	48	> 48	> 48	50	> 50	> 50	> 50	> 50	14	14	14	19	12	13	15	zone of inhibition at 400 µg/disc (Bacillus cereus): 13 mm; zone of inhibition at 400 µg/disc (Enterococcus hirae): 13 mm; zone of inhibition at 400 µg/disc (Enterococcus faecalis): 0 mm; zone of inhibition at 400 µg/disc (Micrococcus luteus [15]): 13 mm; zone of inhibition at 400 µg/disc (Micrococcus luteus [16]): 13 mm; inhibition zone (IZ) (Proteus vulgaris): inactive; MIC (Staphylococcus aureus [17]): 256 µg/mL (≈ 852 µM); MIC (Staphylococcus aureus [18]): 256 µg/mL (≈ 852 µM); MIC (Staphylococcus aureus [19]): 256 µg/mL (≈ 852 µM); MIC (Staphylococcus aureus [20]): 256 µg/mL (≈ 852 µM); MIC [21]: 256 µg/mL (≈ 852 µM); MIC [22]: 512 µg/mL (≈ 1700 µM); MIC [23]: > 100 µg/mL; MIC [24]: > 100 µg/mL
